From ChEMBL document CHEMBL1131501, “Cytotoxic activities of Mannich bases of chalcones and related compounds” (J Med Chem, 1998)

How the values were obtained:
Format in all cases: functional, cell-based
P388 = test: Inhibition of proliferation of murine P388 cells; details: Mus musculus
Homo sapiens [1] = organism: Homo sapiens; test: Concentration required to inhibit 50% growth of human Molt 4/C8 T-lymphocyte cells; details: Molt4/C8
L1210 = test: Concentration required to inhibit 50% growth of L1210 leukemia cells; details: Mus musculus
Homo sapiens [2] = organism: Homo sapiens; test: Concentration required to inhibit 50% growth of Human CEM T-lymphocytes cells; details: CCRF-CEM
Tumor Cell line = test: Evaluation for cytotoxicity to human tumor cell lines.
Outline: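 Panel of about 55-60 human tumor lines (leukemia, melanoma, non-small cell lung, colon, CNS, ovarian, renal, prostate, breast) exposed to 10⁻⁸ to 10⁻⁴ M. Growth inhibition was read as intact-cell recovery relative to vehicle control after 48 h.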

IC50 (P388) [µM]	IC50 (L1210) [µM]	Structure (SMILES)	IC50 (Homo sapiens [1]) [µM]	IC50 (Homo sapiens [2]) [µM]	IC50 (Tumor Cell line) [µM]
8.86	15.9	CN(C)Cc1cc(C(=O)/C=C/c2cc(F)ccc2F)cc(CN(C)C)c1O	15.4	2.91	
15.1	32.3	CN(C)Cc1cc(/C=C/C(=O)c2ccc(Br)cc2)cc(CN(C)C)c1O	39.2	21.9	
44.1	25.8	COc1ccc(/C=C/C(=O)c2cc(CN(C)C)c(O)c(CN(C)C)c2)cc1	25.3	14.8	29.5
29.6	17.7	CN(C)Cc1cc(C(=O)/C=C/c2ccccc2)cc(CN(C)C)c1O	20.7	19.6	21.9
3.67	8.14	CN(C)Cc1cc(C(=O)/C=C/c2ccc(C(F)(F)F)cc2)cc(CN(C)C)c1O	8.3	1.56	
13.2	6.84	CN(C)Cc1cc(C(=O)/C=C/c2ccccc2Cl)cc(CN(C)C)c1O	7.13	8.08	9.55
26.9	16.9	CN(C)Cc1cc(C(=O)/C=C/c2ccc(F)cc2)cc(CN(C)C)c1O	17.2	13.8	20
10.9	7.09	CN(C)Cc1cc(C(=O)/C=C/c2ccc(Br)cc2)cc(CN(C)C)c1O	8.42	4.78	6.31
5.45	9.32	CN(C)Cc1cc(/C=C/C(=O)c2ccc(Cl)c(Cl)c2)cc(CN(C)C)c1O	12.4	10.4	
30.8	40.1	Cc1ccc(/C=C/C(=O)c2cc(CN(C)C)c(O)c(CN(C)C)c2)cc1	40.2	35.2	17.8
5.44	5.28	CN(C)Cc1cc(C(=O)/C=C/c2ccc(Cl)cc2Cl)cc(CN(C)C)c1O	5.74	4.87	3.09
13.7	8.33	CN(C)Cc1cc(C(=O)/C=C/c2ccc(Cl)cc2)cc(CN(C)C)c1O	8.41	6.48	10
> 50	54	CN(C)Cc1cc(C(=O)/C=C/c2ccc(O)cc2)cc(CN(C)C)c1O	44.3	39.1	39.8
	8.29	CN(C)Cc1cc(C(=O)/C=C/c2c(F)cccc2Cl)cc(CN(C)C)c1O	7.92	7.74	9.12
17.7	8.73	CN(C)Cc1cc(C(=O)/C=C/c2ccc([N+](=O)[O-])cc2)cc(CN(C)C)c1O	4.82	1.75	8.91
5.09	2.49	CN(C)Cc1cc(C(=O)/C=C/c2ccc(Cl)c(Cl)c2)cc(CN(C)C)c1O	6.99	2.48	2.35
8.66	5.96	CN(C)Cc1cc(C(=O)/C=C/c2cccc(Cl)c2)cc(CN(C)C)c1O	5.75	2.68	4.68
5.92	3.83	CN(C)Cc1cc(C(=O)/C=C/c2c(Cl)cccc2Cl)cc(CN(C)C)c1O	5.38	4.33	5.88
> 50	108	CN(C)Cc1cc(/C=C/C(=O)c2ccccc2)cc(CN(C)C)c1O	98	22.1	
5.51	24.7	Cc1ccc(/C=C/C(=O)c2ccc(O)cc2)cc1	25.4	11.3	

The remaining lines, values behind:

Structure (SMILES)	IC50 (P388) [µM]	IC50 (L1210) [µM]	IC50 (Homo sapiens [1]) [µM]	IC50 (Homo sapiens [2]) [µM]	IC50 (Tumor Cell line) [µM]
COc1ccc(/C=C/C(=O)c2ccc(OC(=O)/C=C/c3ccccc3)cc2)cc1	10.2	39.5	27.9	10.8	
O=C(/C=C/c1ccc([N+](=O)[O-])cc1)c1ccc(O)cc1	13.1	7.32	5.94	2.23	
COc1ccc(/C=C/C(=O)c2ccc(O)cc2)cc1	8.7	32.2	27.9	5.9	
O=C(/C=C/c1ccccc1Cl)c1ccc(O)cc1	6.85	24.5	18.2	13.9	
O=C(/C=C/c1ccc(O)cc1)c1ccc(Cl)c(Cl)c1	8.53	33.8	10.8	20	
O=C(/C=C/c1ccc(Cl)cc1Cl)c1ccc(O)cc1	7.89	25.2	13.9	10.2	
O=C(/C=C/c1ccc(/C=C/C(=O)c2ccc(O)cc2)cc1)c1ccc(O)cc1	0.564	395	30.3	78.6	93.3
O=C(/C=C/c1ccccc1)c1cc(CN2CCOCC2)c(O)c(CN2CCOCC2)c1	10.3	15.7	17.2	6.11	14.5
CN(C)Cc1cc(C(=O)/C=C/c2ccc(/C=C/C(=O)c3cc(CN(C)C)c(O)c(CN(C)C)c3)cc2)cc(CN(C)C)c1O					26.9
O=C(/C=C/c1ccc(Br)cc1)c1ccc(O)cc1	16.6	13.2	6.07	1.98	
O=C(/C=C/c1ccc(Cl)cc1)c1ccc(O)cc1	3.67	9.07	6.91	3.47	
O=C(/C=C/C=C/c1ccccc1)c1ccc(O)cc1	8.83	33.8	30.8	10	
O=C(/C=C/c1cccc(Cl)c1)c1ccc(O)cc1	2.82	21.2	6.8	5.4	
O=C(/C=C/c1ccc(Cl)c(Cl)c1)c1ccc(O)cc1	11.7	13.1	5.66	1.71	
O=C(/C=C/c1cc(F)ccc1F)c1ccc(O)cc1	0.864	12.2	7.88	3.57	
O=C(/C=C/c1ccccc1)Oc1ccc(C(=O)/C=C/c2ccc(Cl)cc2)cc1	3.82	265	220	45.3	
O=C(/C=C/c1c(Cl)cccc1Cl)c1ccc(O)cc1	3.17	5.15	5.15	1.36	
O=C(/C=C/c1ccc(C(F)(F)F)cc1)c1ccc(O)cc1	2.49	13	6.33	1.88	
O=C(/C=C/c1ccccc1)Oc1ccc(C(=O)/C=C/c2ccccc2)cc1	4.62	46.5	39.2	13.2	
O=C(/C=C/c1ccc(F)cc1)c1ccc(O)cc1	8.55	15.7	16.1	3.3	
N[C@@H](Cc1ccc(N(CCCl)CCCl)cc1)C(=O)O					26.3
O=C(/C=C/c1ccccc1)c1ccc(O)cc1 [4'-HYDROXYCHALCONE]	3.12	23.5	13.1	14.7	
O=C(/C=C/c1ccc(O)cc1)c1ccccc1 [4-HYDROXYCHALCONE]	14.3	37.9	8.58	9.31	
O=C(/C=C/c1ccccc1)c1ccccc1 [CHALCONE]	9.63	41.4	12.7	12.5	8.32
